MsrA inh – inhibits bovine methionine sulfoxide reductase A | purified bovine MsrA, absorbance read-out | inhibition, % at 15.5 µM | 360,000 tested, 0.75% active | AID 651718;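 further: 0% = vehicle wells with enzyme and 100% = reference inhibitor wells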
bovine MsrA act – activators of bovine methionine sulfoxide reductase A; 360,000 tested, 0.3% active; activation, % at 10.6 µM; purified bovine MsrA, absorbance read-out; in the data active means activation above about 7.5%;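 further: 0% = vehicle and 100% = reference activator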
MC4R antag cAMP – antagonists of human melanocortin 4 receptor (MC4R); inhibition, % at 6.5 µM; 360,000 tested, 0.48% active; MC4R-expressing cells, MTII-stimulated cAMP, LANCE TR-FRET;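 active means inhibition above its plate's cutoff, the mean of tested wells on that plate plus 3 SD, cut at about 29% in these data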;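 further: 0% = Melanotan II alone and 100% = Melanotan II plus saturating MCL0020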
Target sequence (P32245 whole entry, looked up): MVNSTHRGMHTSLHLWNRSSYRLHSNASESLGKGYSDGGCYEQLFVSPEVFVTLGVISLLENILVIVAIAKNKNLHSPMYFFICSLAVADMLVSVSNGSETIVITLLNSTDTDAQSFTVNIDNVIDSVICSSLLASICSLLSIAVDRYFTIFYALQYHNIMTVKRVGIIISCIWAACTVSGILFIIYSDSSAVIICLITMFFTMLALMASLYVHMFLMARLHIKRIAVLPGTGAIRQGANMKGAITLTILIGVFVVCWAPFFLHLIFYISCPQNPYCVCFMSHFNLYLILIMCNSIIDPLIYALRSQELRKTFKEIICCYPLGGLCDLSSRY
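System: U2OS cells stably expressing human melanocortin 4 receptor (MC4R). Reagent: Melanotan II challenge after compound preincubation. Doses: 6.5 µM. Times: 30-min compound, 1-h challenge, 1-h detection, room temperature. Measured by: TR-FRET with Eu-cAMP and labeled anti-cAMP, 671 nm. Replicates: singlicate.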
MC4R barr agon – activates human MC4R beta-arrestin recruitment | U2OS MC4R beta-arrestin complementation, luminescence; percent of melanotan II response, DMSO zero | activation, % at 8.9 µM | 360,000 tested, 0.98% active | AID 540308;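 active means activation above a per-plate cutoff, the mean activation of sample wells on that plate plus 3 SD, cut at about 8% in these data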
MsrA conf – bovine MsrA inhibition, confirmed. inhibition, % at 15.5 µM. AID 651822. 2,300 tested, 41% active. shares compounds with MsrA inh. purified bovine MsrA, absorbance read-out;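 further: coupled to thioredoxin reductase with NADPH and selenocystamine and DMSO as substrate; 0% = vehicle only and 100% = full effect of reference inhibitor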
The depositor's hits bear a star. Only some compounds are listed: those with a hit (about 2.3% of all), similar ones and a draw of the others. Unless noted, no stated cut-off is given here; in the data, active means inhibition above about 4.5%; inactive means the rest.

Results for CCSc1ccc([C@@H]2[C@H]3C(=O)N(C)C(=O)[C@H]3[C@]3(C(=O)OC)CCCCN23)cc1OC ?
MsrA inh: 0; bovine MsrA act: -4; MC4R antag cAMP: -2; MC4R barr agon: 0

Results for Nc1ccc(-c2nc3ncccc3o2)c(Cl)c1 ?
MsrA inh: 6.0*; bovine MsrA act: -10; MC4R antag cAMP: -7; MC4R barr agon: -1; MsrA conf: 5.2*

How did Cc1ccccc1C(=O)Nc1cc(NC(=O)c2ccccc2C)cc(C(=O)O)c1 do in these assays?
MsrA inh: -1; bovine MsrA act: -7; MC4R antag cAMP: 3; MC4R barr agon: 0

Results for Cc1ccc(N/N=C/c2c(C)c(C#N)c(=O)n(C)c2O)cc1C ?
MsrA inh: 5.9*; bovine MsrA act: -3; MC4R antag cAMP: 0; MC4R barr agon: -1; MsrA conf: 6.6*

Results for Nc1nonc1-c1nc2ccccc2n1CC(=O)N/N=C/c1ccc(-c2ccccc2C(=O)O)o1 ?
MsrA inh: 7.3*; bovine MsrA act: -8; MC4R antag cAMP: 3; MC4R barr agon: -3; MsrA conf: 6.9*

Results for N#Cc1cc([N+](=O)[O-])cnc1NCC(O)CO (stereo unspecified) ?
MsrA inh: 5.4*; bovine MsrA act: -4; MC4R antag cAMP: -2; MC4R barr agon: -2; MsrA conf: 5

Results for Cc1cc(C)c2c(c1)C(=O)/C(=C/c1ccc(C(=O)O)cc1)CC2 ?
MsrA inh: 3; bovine MsrA act: -4; MC4R antag cAMP: 2; MC4R barr agon: 2

Results for CCOc1cc(C(=O)NC2CC(C)(C)NC(C)(C)C2)cc(OCC)c1OCC ?
MsrA inh: -1; bovine MsrA act: -11; MC4R antag cAMP: -2; MC4R barr agon: 2

How did Cc1ccc(-c2nc(=S)c3c(n2Cc2ccco2)CC(C)(C)OC3)cc1 do in these assays?
bovine MsrA act: -13; MC4R antag cAMP: 24; MC4R barr agon: 0

Results for CN(/N=C/c1ccncc1)C1=NCCN1 ?
MsrA inh: -2; bovine MsrA act: -1; MC4R antag cAMP: 0; MC4R barr agon: -1

Results for CCC1(CC)C(=O)C2=C3C1[C@H](C(=O)OC)CC(C(=O)OC)C[C@H]3n1c(=O)n(C)c(=O)n1[C@H]2C (stereo partly specified) ?
MsrA inh: 1; bovine MsrA act: -10; MC4R antag cAMP: 3; MC4R barr agon: 1

What do the screens show for `Cc1c(C=N)c(O)n(C)c(=O)c1C#N`?
MsrA inh: 5.2*; bovine MsrA act: -6; MC4R antag cAMP: 8; MC4R barr agon: 0; MsrA conf: 6.6*

How did Cc1cccc(-c2ccc3[nH]c4c(c3c2)CCN2C[C@@H]([C@H](C)OC(=O)Nc3ccccc3C)[C@@H](N(C)C(=O)Nc3ccccc3C)C[C@@H]42)c1 do in these assays?
MsrA inh: -1; bovine MsrA act: 2; MC4R antag cAMP: 8; MC4R barr agon: 0

How did CNc1nc(N)c([N+](=O)[O-])c(NCCO)n1 do in these assays?
MsrA inh: 5.0*; bovine MsrA act: -6; MC4R antag cAMP: 5; MC4R barr agon: -1; MsrA conf: 4

What do the screens show for `Cc1cc(-c2nc3ncccc3o2)ccc1N`?
MsrA inh: 6.5*; bovine MsrA act: -5; MC4R antag cAMP: 19; MC4R barr agon: 1; MsrA conf: 6.6*

How did CN(C(=O)CSc1nnc(CNC(=O)c2ccccc2)o1)c1ccccc1 do in these assays?
MsrA inh: -1; bovine MsrA act: -2; MC4R antag cAMP: 10; MC4R barr agon: -2

What do the screens show for `CCCCCC(=O)Nc1ccc(N2CCN(C(=O)c3ccccc3)CC2)cc1`?
MsrA inh: 1; bovine MsrA act: -4; MC4R antag cAMP: -1; MC4R barr agon: -5

Results for Cc1cccc(NC(=O)CNC(=O)c2cc(S(=O)(=O)N(C)C)ccc2N2CCCC2)c1C ?
MsrA inh: 3; bovine MsrA act: -6; MC4R antag cAMP: -1; MC4R barr agon: 0

Results for C=CCn1c(O)c(CN2CCCCC2)c(C)c(C#N)c1=O ?
MsrA inh: 2; bovine MsrA act: -4; MC4R antag cAMP: 7; MC4R barr agon: -1

Results for Cc1[nH]c(C(=O)N/N=C/c2ccc(N(C)C)cc2)c(C)c1C(=O)N/N=C/c1ccc(N(C)C)cc1 ?
MsrA inh: 7.5*; bovine MsrA act: -11; MC4R antag cAMP: -8; MC4R barr agon: -3; MsrA conf: 5.2*

How did CCOC(=O)c1cc(-c2csc(Nc3ccccc3Cl)n2)on1 do in these assays?
MsrA inh: -1; bovine MsrA act: -2; MC4R antag cAMP: 28; MC4R barr agon: 0

Results for COc1ccc2[nH]c(C(=O)N/N=C/c3ccccc3OC)cc2c1 ?
MsrA inh: 5.8*; bovine MsrA act: -5; MC4R antag cAMP: -1; MC4R barr agon: 1; MsrA conf: 5.4*

Results for COc1ccc(CCNC(=O)C(=O)NCc2ccc(C(C)C)cc2)cc1OC ?
MsrA inh: 0; bovine MsrA act: -2; MC4R antag cAMP: -10; MC4R barr agon: 2

What do the screens show for `CN(C)CCCNc1nc(N)c([N+](=O)[O-])c(NCCO)n1`?
MsrA inh: 3; bovine MsrA act: -2; MC4R antag cAMP: 0; MC4R barr agon: 0

How did O=Cc1cccn1-c1sc2c(c1C(=O)O)CCCC2 do in these assays?
MsrA inh: 0; bovine MsrA act: -2; MC4R antag cAMP: 12; MC4R barr agon: -1

How did Cc1ccc2nc(-c3ccc(NC(=O)CSc4nccc(=O)[nH]4)cc3)sc2c1 do in these assays?
MsrA inh: 2; bovine MsrA act: -4; MC4R antag cAMP: 4; MC4R barr agon: -3

What do the screens show for `c1ccc(-c2onc3cc4c(cc23)OCCO4)cc1`?
MsrA inh: 5.1*; bovine MsrA act: 0; MC4R antag cAMP: -9; MC4R barr agon: -1; MsrA conf: 2

How did C=CC[C@@H](CC(=O)N(CCO)Cc1ccccc1)C(=O)N[C@H](COC(=O)[C@@H](CC=C)Cc1ccc(F)cc1)c1ccccc1 do in these assays?
MsrA inh: 1; bovine MsrA act: 2; MC4R antag cAMP: 10; MC4R barr agon: 2

How did COc1ccc(-c2cc3ccc(OCc4nn[nH]n4)cc3oc2=O)cc1OC do in these assays?
MsrA inh: 6.5*; bovine MsrA act: -5; MC4R antag cAMP: -5; MC4R barr agon: -2; MsrA conf: 4

Results for COc1ccccc1C1/C(=C(/O)c2ccccc2)C(=O)C(=O)N1CCO (stereo unspecified) ?
MsrA inh: 2; bovine MsrA act: 0; MC4R antag cAMP: 3; MC4R barr agon: -1

How did COc1ccc(-c2oc3ccc(N4CCOCC4)cc3c2C#Cc2ccc(N)cc2)cc1 do in these assays?
MsrA inh: 4; bovine MsrA act: -1; MC4R antag cAMP: 10; MC4R barr agon: -1

How did Cc1cc(C(=O)COc2nncc3ccccc23)c(C)n1C do in these assays?
MsrA inh: 0; bovine MsrA act: -1; MC4R antag cAMP: 8; MC4R barr agon: -3

What do the screens show for `CN(/N=C/c1ccncc1)c1cnc2ccccc2n1`?
MsrA inh: 4.7*; bovine MsrA act: -17; MC4R antag cAMP: -3; MC4R barr agon: 5; MsrA conf: 4

Results for COc1ccc(C(=O)N/N=C/c2cc3ccccc3[nH]c2=O)cc1 ?
MsrA inh: 5.0*; bovine MsrA act: -4; MC4R antag cAMP: -21; MC4R barr agon: -3; MsrA conf: 4
